≈ marks a conversion by molar mass, not a printed value.
Tests used:
[1] = tested on: Escherichia coli; assay: Antimicrobial activity against Escherichia coli after 24 hrs by tube dilution method; type: functional
Method in brief: (§1)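 Tube dilution in DMSO (stock 100 mg/ml) with serial dilutions; incubation 37 °C for 48 h for C. albicans (other organisms' times truncated in text). MIC read as lowest concentration inhibiting visible growth. Norfloxacin (bacteria) and fluconazole (fungi) as reference drugs.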

[2] = tested on: Aspergillus niger; assay: Antimicrobial activity against Aspergillus niger after 7 days by tube dilution method; type: functional; details: 168 h; method in brief: as §1
[3] = tested on: Staphylococcus aureus; assay: Antimicrobial activity against Staphylococcus aureus after 24 hrs by tube dilution method; type: functional; method in brief: as §1
[4] = tested on: Bacillus subtilis; assay: Antimicrobial activity against Bacillus subtilis after 24 hrs by tube dilution method; type: functional; method in brief: as §1
[5] = tested on: Candida albicans; assay: Antimicrobial activity against Candida albicans after 48 hrs by tube dilution method; type: functional; method in brief: as §1
[6] = tested on: Sindbis virus; assay: Antiviral activity against Sindbis virus infected in african green monkey Vero cells assessed as reduction in virus-induced cytopathogenicity after 3 days; type: functional, organism-based; details: 72 h
[7] = Cytotoxicity against african green monkey Vero cells assessed as alteration in cell morphology; type: cell-based; details: chlorocebus sabaeus
Method in brief: (§2)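 Uninfected cell cultures tested in parallel with the CPE-reduction antiviral assay; cells grown to confluency, then serial compound dilutions added and incubated at 37 °C (3 days in the parallel antiviral set-up). Read-out is microscopic examination of morphology; value is the minimum cytotoxic concentration, the lowest causing a microscopically detectable alteration of normal cell morphology.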

[8] = tested on: Coxsackievirus B4; assay: Antiviral activity against Coxsackievirus B4 infected in human HeLa cells assessed as reduction in virus-induced cytopathogenicity after 3 days; type: functional, organism-based; details: Enterovirus B, 72 h
[9] = tested on: Punta Toro virus; assay: Antiviral activity against Punta Toro virus infected in african green monkey Vero cells assessed as reduction in virus-induced cytopathogenicity after 3 days; type: functional, organism-based; details: 72 h
[10] = tested on: Human respirovirus 3; assay: Antiviral activity against Parainfluenza-3 virus infected in african green monkey Vero cells assessed as reduction in virus-induced cytopathogenicity after 3 days; type: functional, organism-based; details: Human respirovirus 3, Vero, 72 h
[11] = tested on: Respiratory syncytial virus; assay: Antiviral activity against RSV infected in human HeLa cells assessed as reduction in virus-induced cytopathogenicity after 3 days; type: functional, organism-based; details: 72 h
[12] = Cytotoxicity against human HeLa cells assessed as alteration in cell morphology; type: cell-based; method in brief: as §2
[13] = tested on: Coxsackievirus B4; assay: Antiviral activity against Coxsackievirus B4 infected in african green monkey Vero cells assessed as reduction in virus-induced cytopathogenicity after 3 days; type: functional, organism-based; details: Enterovirus B, 72 h
[14] = tested on: Mammalian orthoreovirus 1; assay: Antiviral activity against Reovirus 1 infected in african green monkey Vero cells assessed as reduction in virus-induced cytopathogenicity after 3 days; type: functional, organism-based; details: Mammalian orthoreovirus 1, Vero, 72 h
[15] = tested on: Vesicular stomatitis virus; assay: Antiviral activity against VSV infected in human HeLa cells assessed as reduction in virus-induced cytopathogenicity after 3 days; type: functional, organism-based; details: 72 h
[16] = tested on: Human alphaherpesvirus 1; assay: Antiviral activity against thymidine kinase-deficient acyclovir-resistant HSV1 KOS infected in human HEL cells assessed as reduction in virus-induced cytopathogenicity after 3 days; type: functional, organism-based; details: Human alphaherpesvirus 1, KOS, 72 h
[17] = tested on: Vesicular stomatitis virus; assay: Antiviral activity against VSV infected in human HEL cells assessed as reduction in virus-induced cytopathogenicity after 3 days; type: functional, organism-based; details: 72 h
[18] = tested on: Human alphaherpesvirus 1; assay: Antiviral activity against HSV1 KOS infected in human HEL cells assessed as reduction in virus-induced cytopathogenicity after 3 days; type: functional, organism-based; details: Human alphaherpesvirus 1, KOS, 72 h
[19] = Cytotoxicity against human HEL cells assessed as alteration in cell morphology; type: cell-based; method in brief: as §2
[20] = tested on: Human alphaherpesvirus 2; assay: Antiviral activity against HSV2 G infected in human HEL cells assessed as reduction in virus-induced cytopathogenicity after 3 days; type: functional, organism-based; details: Human alphaherpesvirus 2, strain G, 72 h

Row | Compound | MBC [1] [µM] | MIC [1] [µM] | MFC [2] [µM] | MIC [2] [µM] | MBC [3] [µM] | MIC [3] [µM] | MBC [4] [µM] | MIC [4] [µM] | MFC [5] [µM] | MIC [5] [µM] | EC50 [6] [µg/mL] | MCC [7] [µg/mL] | EC50 [8] [µg/mL] | EC50 [9] [µg/mL] | EC50 [10] [µg/mL] | EC50 [11] [µg/mL] | MCC [12] [µg/mL] | EC50 [13] [µg/mL] | EC50 [14] [µg/mL] | EC50 [15] [µg/mL] | further results
1 | Clc1ccc(-c2ncc[nH]2)cc1 | 702 (≈ 125 µg/mL) | 8 (≈ 1.43 µg/mL) | 561 (≈ 100 µg/mL) | 702 (≈ 125 µg/mL) | 35 (≈ 6.25 µg/mL) | 4 (≈ 0.714 µg/mL) | 702 (≈ 125 µg/mL) | 8 (≈ 1.43 µg/mL) | 280 (≈ 50 µg/mL) | 35 (≈ 6.25 µg/mL) | – | – | – | – | – | – | – | – | – | – | –
2 | OC(Cn1cncn1)(Cn1cncn1)c1ccc(F)cc1F [FLUCONAZOLE] | – | – | 40 (≈ 12.3 µg/mL) | 1 (≈ 0.306 µg/mL) | – | – | – | – | 40 (≈ 12.3 µg/mL) | 1 (≈ 0.306 µg/mL) | – | – | – | – | – | – | – | – | – | – | –
3 | Nc1ncnc2c1ncn2C[C@H](O)CO [(S)-DHPA] | – | – | – | – | – | – | – | – | – | – | > 250 | > 250 | > 250 | > 250 | > 250 | > 250 | > 250 | > 250 | > 250 | > 250 | –
4 | O=[N+]([O-])c1ccccc1-c1ncc[nH]1 | 33 (≈ 6.24 µg/mL) | 4 (≈ 0.757 µg/mL) | 264 (≈ 49.9 µg/mL) | 33 (≈ 6.24 µg/mL) | 33 (≈ 6.24 µg/mL) | 4 (≈ 0.757 µg/mL) | 33 (≈ 6.24 µg/mL) | 4 (≈ 0.757 µg/mL) | 264 (≈ 49.9 µg/mL) | 33 (≈ 6.24 µg/mL) | – | – | – | – | – | – | – | – | – | – | –
5 | O=C(c1ccc([N+](=O)[O-])cc1)n1ccnc1-c1ccc([N+](=O)[O-])cc1 | 295 (≈ 99.8 µg/mL) | 73 (≈ 24.7 µg/mL) | 147 (≈ 49.7 µg/mL) | 18 (≈ 6.09 µg/mL) | 295 (≈ 99.8 µg/mL) | 73 (≈ 24.7 µg/mL) | 295 (≈ 99.8 µg/mL) | 36 (≈ 12.2 µg/mL) | 147 (≈ 49.7 µg/mL) | 18 (≈ 6.09 µg/mL) | > 100 | > 100 | > 20 | > 100 | > 100 | > 20 | 100 | > 100 | > 100 | > 20 | EC50 [16]: 45 µg/mL (≈ 133 µM); EC50 [17]: > 100 µg/mL; EC50 [18]: 59 µg/mL (≈ 174 µM); MCC [19]: > 100 µg/mL; EC50 [20]: 50 µg/mL (≈ 148 µM)
6 | Cc1cccc(-c2ncc[nH]2)c1C | 36 (≈ 6.2 µg/mL) | 4 (≈ 0.689 µg/mL) | 144 (≈ 24.8 µg/mL) | 17 (≈ 2.93 µg/mL) | 36 (≈ 6.2 µg/mL) | 4 (≈ 0.689 µg/mL) | 36 (≈ 6.2 µg/mL) | 4 (≈ 0.689 µg/mL) | 289 (≈ 49.8 µg/mL) | 72 (≈ 12.4 µg/mL) | – | – | – | – | – | – | – | – | – | – | –
7 | O=C(O)c1ccccc1-c1ncc[nH]1 | 265 (≈ 49.9 µg/mL) | 4 (≈ 0.753 µg/mL) | 265 (≈ 49.9 µg/mL) | 33 (≈ 6.21 µg/mL) | 531 (≈ 99.9 µg/mL) | 4 (≈ 0.753 µg/mL) | 33 (≈ 6.21 µg/mL) | 4 (≈ 0.753 µg/mL) | 526 (≈ 99 µg/mL) | 66 (≈ 12.4 µg/mL) | – | – | – | – | – | – | – | – | – | – | –
8 | O=[N+]([O-])c1ccc(-c2ncc[nH]2)cc1 | 33 (≈ 6.24 µg/mL) | 4 (≈ 0.757 µg/mL) | 264 (≈ 49.9 µg/mL) | 33 (≈ 6.24 µg/mL) | 33 (≈ 6.24 µg/mL) | 4 (≈ 0.757 µg/mL) | 132 (≈ 25 µg/mL) | 16 (≈ 3.03 µg/mL) | 264 (≈ 49.9 µg/mL) | 33 (≈ 6.24 µg/mL) | – | – | – | – | – | – | – | – | – | – | –
9 | O=C(c1ccccc1Br)n1ccnc1-c1cccc([N+](=O)[O-])c1 | 16 (≈ 5.95 µg/mL) | 2 (≈ 0.744 µg/mL) | 67 (≈ 24.9 µg/mL) | 16 (≈ 5.95 µg/mL) | 33 (≈ 12.3 µg/mL) | 4 (≈ 1.49 µg/mL) | 268 (≈ 99.7 µg/mL) | 33 (≈ 12.3 µg/mL) | 268 (≈ 99.7 µg/mL) | 16 (≈ 5.95 µg/mL) | > 100 | > 100 | > 100 | > 100 | > 100 | > 100 | > 100 | > 100 | > 100 | > 100 | EC50 [16]: > 100 µg/mL; EC50 [17]: > 100 µg/mL; EC50 [18]: > 100 µg/mL; MCC [19]: > 100 µg/mL; EC50 [20]: > 100 µg/mL
10 | Brc1ccc(-c2ncc[nH]2)cc1 | 28 (≈ 6.25 µg/mL) | 3 (≈ 0.669 µg/mL) | 112 (≈ 25 µg/mL) | 14 (≈ 3.12 µg/mL) | 28 (≈ 6.25 µg/mL) | 3 (≈ 0.669 µg/mL) | 28 (≈ 6.25 µg/mL) | 3 (≈ 0.669 µg/mL) | 224 (≈ 50 µg/mL) | 28 (≈ 6.25 µg/mL) | – | – | – | – | – | – | – | – | – | – | –
11 | COc1ccc(-c2nccn2C(=O)c2ccc([N+](=O)[O-])cc2)cc1 | 147 (≈ 47.5 µg/mL) | 18 (≈ 5.82 µg/mL) | 147 (≈ 47.5 µg/mL) | 9 (≈ 2.91 µg/mL) | 18 (≈ 5.82 µg/mL) | 2 (≈ 0.647 µg/mL) | 18 (≈ 5.82 µg/mL) | 2 (≈ 0.647 µg/mL) | 147 (≈ 47.5 µg/mL) | 18 (≈ 5.82 µg/mL) | > 100 | > 100 | > 100 | > 100 | > 100 | > 100 | > 100 | > 100 | > 100 | > 100 | EC50 [16]: > 100 µg/mL; EC50 [17]: > 100 µg/mL; EC50 [18]: > 100 µg/mL; MCC [19]: > 100 µg/mL; EC50 [20]: > 100 µg/mL
